According to ChEMBL document CHEMBL3734708, “Synthesis, cytotoxicity and antiviral evaluation of new series of imidazo[4,5-g]quinoline and pyrido[2,3-g]quinoxalinone derivatives” (Eur J Med Chem, 2015):

Test system: not listed separately
Assay: Cytotoxicity against MDBK cells assessed as reduction in cell viability after 72 hrs by MTT assay
Assay type: cell-based, Bos taurus
Settings: cattle
Method in brief: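 MDBK cells seeded at 6 × 10^5 cells/mL in MEM-E with L-glutamine, 1 mM sodium pyruvate, kanamycin and 10% horse serum. Mock-infected cultures held with serial compound dilutions at 37 °C, 5% CO2. MTT viability read after 72 h. 50% cytotoxic concentration from linear regression as % of untreated controls. Three independent determinations.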

Q: For `C[C@@]1(O)[C@H](O)[C@@H](CO)O[C@H]1n1cnc2c(=O)[nH]c(N)nc21` [2'-B-METHYL-GUANOSINE], which CC50 at 72 h is on record?
A: The CC50 at 72 h was greater than 100 µM.

Test system: not listed separately
Assay: Cytotoxicity against BHK21 cells assessed as reduction in cell viability after 72 hrs by MTT assay
Assay type: cell-based, Mesocricetus auratus, BHK-21
Settings: hamster
Method in brief: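 BHK cells seeded at 1 × 10^6 cells/mL in MEM-E with L-glutamine, 1 mM sodium pyruvate, kanamycin and 10% FBS. Mock-infected cells exposed to serial dilutions of compound at 37 °C, 5% CO2, run in parallel with the antiviral assays. Viability by MTT at 72 h. CC50 by linear regression vs untreated controls. Mean of three independent determinations.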

Q: With `C[C@@]1(O)[C@H](O)[C@@H](CO)O[C@H]1n1cnc2c(=O)[nH]c(N)nc21` [2'-B-METHYL-GUANOSINE] as the molecule, how does the CC50 at 72 h read?
A: Its CC50 at 72 h is 1100 nM.

Test system: Yellow fever virus
Assay: Antiviral activity against YFV 17-D vaccine (Stamaril Pasteur J07B01) infected in BHK21 cells assessed as protection against virus-induced cytopathic effect after 3 or 4 days by MTT assay
Assay type: functional, organism-based
Settings: BHK-21
Method in brief: (§1)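 BHK-21 (YFV, Reo-1) or MDBK (BVDV) cells seeded at 5 × 10^4 or 3 × 10^4 cells/well and grown overnight to confluence. Monolayers infected at m.o.i. 0.01 in maintenance medium (MEM-Earle, 0.5% inactivated FBS). Serial compound dilutions added 2 h after infection; 37 °C for 3-4 days. Viability read by MTT. EC50 by linear regression versus untreated controls; mean of three determinations.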

Q: With `C[C@@]1(O)[C@H](O)[C@@H](CO)O[C@H]1n1cnc2c(=O)[nH]c(N)nc21` [2'-B-METHYL-GUANOSINE] as the molecule, how does the EC50 read?
A: The EC50 was greater than 100 µM.

Test system: Mammalian orthoreovirus 1
Assay: Antiviral activity against Reovirus 1 ATCC VR- 214 infected in BHK21 cells assessed as protection against virus-induced cytopathic effect after 3 or 4 days by MTT assay
Assay type: functional, cell-based
Settings: Mammalian orthoreovirus 1, ATCC VR- 214, BHK-21
Method in brief: as §1

Q: Which EC50 does the source give for `C[C@@]1(O)[C@H](O)[C@@H](CO)O[C@H]1n1ccc(N)nc1=O` here?
A: Its EC50 is greater than 100000 nM.

Q: Which EC50 does the source give for `C[C@@]1(O)[C@H](O)[C@@H](CO)O[C@H]1n1cnc2c(=O)[nH]c(N)nc21` [2'-B-METHYL-GUANOSINE] here?
A: The EC50 was 1900 nM.

Test system: not listed separately
Assay: Cytotoxicity against african green monkey Vero 76 cells assessed as reduction in cell viability after 48 to 96 hrs by MTT assay
Assay type: cell-based
Settings: chlorocebus sabaeus
Method in brief: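 Vero-76 cells plated at 4 × 10^5 cells/mL in D-MEM with L-glutamine, kanamycin and 10% FBS. Incubated with serial dilutions of test compounds at 37 °C, 5% CO2 for 48-96 h. Viability by MTT. CC50 by linear regression relative to untreated cells. Mean of three independent runs.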

Q: For `C[C@@]1(O)[C@H](O)[C@@H](CO)O[C@H]1n1ccc(N)nc1=O`, which CC50 is on record?
A: The CC50 was 16 µM.

Test system: Coxsackievirus B5
Assay: Antiviral activity against CVB-5 virus Faulkner ATCC VR-185 infected in african green monkey Vero-76 cells after 3 days by plaque reduction assay
Assay type: functional, organism-based
Settings: Enterovirus B, Faulkner ATCC VR-185, Vero 76, 72 h

Q: Which EC50 does the source give for `C#C[C@@]1(O)[C@H](O)[C@@H](CO)O[C@H]1n1ccc(N)nc1=O` [2'-ETHYNYL-D-CYTIDINE] here?
A: Its EC50 is greater than 100 µM.

Q: With `O=c1cnn([C@@H]2O[C@H](CO)[C@@H](O)[C@H]2O)c(=O)[nH]1` [6-AZAURIDINE] as the molecule, how does the EC50 read?
A: The EC50 was no less than 12.5 µM.

Q: With `Nc1nc2c(ncn2COCCO)c(=O)[nH]1` [ACYCLOVIR] as the molecule, how does the EC50 read?
A: The EC50 was greater than 100 µM.

Q: Which EC50 does the source give for `Nc1ccn(C[C@@H](CO)OCP(=O)(O)O)c(=O)n1` [CIDOFOVIR] here?
A: The EC50 was greater than 100 µM.

Test system: Human poliovirus 1 strain Sabin
Assay: Antiviral activity against Human poliovirus 1 strain Sabin 1 virus infected in african green monkey Vero-76 cells after 2 days by plaque reduction assay
Assay type: functional, organism-based
Settings: Enterovirus C, 1, Vero 76, 48 h

Q: Which EC50 does the source give for `C#C[C@@]1(O)[C@H](O)[C@@H](CO)O[C@H]1n1ccc(N)nc1=O` [2'-ETHYNYL-D-CYTIDINE] here?
A: Its EC50 is 27 µM.

Test system: Respiratory syncytial virus
Assay: Antiviral activity against RSVA2 ATCC VR-1540 infected in african green monkey Vero-76 cells after 5 days by plaque reduction assay
Assay type: functional, organism-based
Settings: human respiratory syncytial virus, A2 ATCC VR-1540, Vero 76, 120 h

Q: Which EC50 does the source give for `C#C[C@@]1(O)[C@H](O)[C@@H](CO)O[C@H]1n1ccc(N)nc1=O` [2'-ETHYNYL-D-CYTIDINE] here?
A: The EC50 was 23 µM.

Test system: Vesicular stomatitis virus
Assay: Antiviral activity against VSV Indiana ATCC VR-158 infected in african green monkey Vero-76 cells after 2 days by plaque reduction assay
Assay type: functional, organism-based
Settings: Indiana ATCC VR-158, Vero 76, 48 h

Q: For `O=c1cnn([C@@H]2O[C@H](CO)[C@@H](O)[C@H]2O)c(=O)[nH]1` [6-AZAURIDINE], which EC50 is on record?
A: Its EC50 is 1200 nM.

Test system: Vaccinia virus
Assay: Antiviral activity against VV Elstree ATCC VR-1549 infected in african green monkey Vero-76 cells after 3 days by plaque reduction assay
Assay type: functional, organism-based
Settings: Orthopoxvirus vaccinia, Elstree ATCC VR-1549, Vero 76, 72 h

Q: With `Nc1ccn(C[C@@H](CO)OCP(=O)(O)O)c(=O)n1` [CIDOFOVIR] as the molecule, how does the EC50 read?
A: Its EC50 is 19 µM.
